According to ChEMBL document CHEMBL1154872, “Design, synthesis, and biological evaluation of novel pyrimidine derivatives as CDK2 inhibitors” (Eur J Med Chem, 2010):

Key:
HCT-116 = assay: Growth inhibition of human HCT116 cells after 2 days by sulforhodamine B assay; assay type: functional; conditions: HCT-116, 48 h
Summary of the method: (§1)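 Cells kept in RPMI 1640 with 10% FBS at 37 °C, 5% CO2; 1000 cells/well plated, compounds added next day at various concentrations, 2 days exposure. Fixed with 4% formalin 30 min, stained 0.1% SRB 30 min, acetic acid washes, dye eluted in 0.1 M Tris-HCl pH 8.0, A520 read. Triplicate, averaged; time-zero absorbance = 0%, untreated 2-day growth = 100%.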

[1] = target: Cyclin-dependent kinase 2/cyclin A (Homo sapiens, UniProt P24941); assay: Inhibition of human recombinant CDK2/cyclin A expressed in baculovirus-infected insect Sf21 cells after 10 mins
A-431 = assay: Growth inhibition of human A431 cells after 2 days by sulforhodamine B assay; assay type: functional; conditions: A-431, 48 h; summary of the method: as §1
[2] = target: Epidermal growth factor receptor (Homo sapiens, UniProt P00533); assay: Inhibition of EGFR
Chain of Epidermal growth factor receptor (P00533 whole entry): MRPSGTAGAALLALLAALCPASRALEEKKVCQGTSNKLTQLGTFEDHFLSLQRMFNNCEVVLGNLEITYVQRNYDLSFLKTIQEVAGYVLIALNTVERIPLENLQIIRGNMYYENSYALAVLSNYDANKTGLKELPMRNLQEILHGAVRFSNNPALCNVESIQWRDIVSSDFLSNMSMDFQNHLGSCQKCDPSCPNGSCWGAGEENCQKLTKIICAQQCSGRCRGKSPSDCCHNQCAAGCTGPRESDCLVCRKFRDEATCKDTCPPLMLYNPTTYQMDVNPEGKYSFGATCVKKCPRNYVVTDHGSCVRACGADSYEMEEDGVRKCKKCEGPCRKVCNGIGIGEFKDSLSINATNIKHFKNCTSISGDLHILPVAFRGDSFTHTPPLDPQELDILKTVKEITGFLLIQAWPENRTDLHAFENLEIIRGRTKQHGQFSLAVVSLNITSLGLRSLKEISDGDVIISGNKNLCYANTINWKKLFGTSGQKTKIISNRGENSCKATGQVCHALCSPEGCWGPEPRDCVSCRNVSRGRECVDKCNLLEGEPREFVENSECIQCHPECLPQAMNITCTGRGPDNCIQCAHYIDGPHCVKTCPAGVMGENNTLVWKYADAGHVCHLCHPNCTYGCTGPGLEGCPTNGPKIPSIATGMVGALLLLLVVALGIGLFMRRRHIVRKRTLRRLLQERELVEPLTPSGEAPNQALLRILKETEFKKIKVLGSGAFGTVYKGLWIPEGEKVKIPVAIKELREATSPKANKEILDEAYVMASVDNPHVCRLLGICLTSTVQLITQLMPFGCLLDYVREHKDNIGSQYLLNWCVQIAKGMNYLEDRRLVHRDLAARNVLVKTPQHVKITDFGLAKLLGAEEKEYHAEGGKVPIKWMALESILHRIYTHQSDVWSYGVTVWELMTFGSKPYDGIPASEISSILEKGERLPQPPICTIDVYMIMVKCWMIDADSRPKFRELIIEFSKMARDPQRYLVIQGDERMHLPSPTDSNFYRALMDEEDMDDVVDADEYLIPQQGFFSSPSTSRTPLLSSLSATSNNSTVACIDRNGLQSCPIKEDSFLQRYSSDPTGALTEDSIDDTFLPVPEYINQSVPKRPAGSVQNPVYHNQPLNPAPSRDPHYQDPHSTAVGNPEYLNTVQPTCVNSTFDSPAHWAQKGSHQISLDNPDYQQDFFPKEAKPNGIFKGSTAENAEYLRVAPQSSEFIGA

Structure (SMILES)	GI50 (HCT-116) [µM]	IC50 [1] [µM]	GI50 (A-431) [µM]	IC50 [2] [µM]
CC1=C(C(=O)Nc2cccc([N+](=O)[O-])c2)C(c2ccc(O)cc2O)NC(Nc2ccc(S(=O)(=O)Nc3ncccn3)cc2)=N1 (centres undefined)	77.5	57.5	69.2	88.3
CC1=C(C(=O)Nc2cccc([N+](=O)[O-])c2)C(c2ccc(O)cc2O)NC(Nc2ccc(S(=O)(=O)Nc3nc(C)cc(C)n3)cc2)=N1 (centres undefined)	8.99	11.5	3.94	79.8
CC1=C(C(=O)Nc2cccc([N+](=O)[O-])c2)C(c2ccc(O)cc2O)NC(Nc2ccc(S(=O)(=O)Nc3cc(C)on3)cc2)=N1 (centres undefined)	16.6	0.9	2.94	> 100
CC1=C(C(=O)Nc2cccc([N+](=O)[O-])c2)C(c2ccc(O)cc2O)NC(NN2C(=O)/C(=C\c3cccs3)SC2=S)=N1 (centres undefined)	4.5	0.3	2.78	80.6
CC1=C(C(=O)Nc2cccc([N+](=O)[O-])c2)C(c2ccc(O)cc2O)NC(NN2C(=O)/C(=C\c3ccccc3)SC2=S)=N1 (centres undefined)	16.6	28.2	24.3	> 100
CC1=C(C(=O)Nc2cccc([N+](=O)[O-])c2)C(c2ccc(O)cc2O)NC(NN)=N1 (centres undefined)	47.7	> 100	24.3	47.9
CC1=C(C(=O)Nc2cccc([N+](=O)[O-])c2)C(c2ccc(O)cc2O)NC(NN2C(=O)/C(=C\c3ccco3)SC2=S)=N1 (centres undefined)	> 100	0.4	28.9	99.3
CC1=C(C(=O)Nc2cccc([N+](=O)[O-])c2)C(c2ccc(O)cc2O)NC(N/N=C/c2cccs2)=N1 (centres undefined)	38.2	22.9	19.1	> 100
Cc1nc(S(=O)(=O)Cc2ccccc2)nc(-c2ccc(O)cc2O)c1C(=O)Nc1cccc([N+](=O)[O-])c1	10.9	0.9	28.9	> 100
CC1=C(C(=O)Nc2cccc([N+](=O)[O-])c2)C(c2ccc(O)cc2O)NC(N/N=C/c2ccco2)=N1 (centres undefined)	8.89	3.8	2.91	> 100
CC1=C(C(=O)Nc2ccc(C)cc2)C(c2ccc(O)cc2O)NC(Nc2ccc([N+](=O)[O-])cc2Cl)=N1 (centres undefined)	28.2	44.9	31.9	60.9
CC1=C(C(=O)Nc2cccc([N+](=O)[O-])c2)C(c2ccc(O)cc2O)NC(NCc2ccccc2)=N1 (centres undefined)	> 100	46.8	35.6	> 100
CC1=C(C(=O)Nc2cccc([N+](=O)[O-])c2)C(c2ccc(O)cc2O)NC(Nc2ccc([N+](=O)[O-])cc2Cl)=N1 (centres undefined)	10.9	8.1	3.94	> 100
Cc1ccc(NC(=O)c2c(C)nc(S(=O)(=O)Cc3ccccc3)nc2-c2ccc(O)cc2O)cc1	23.4	48.3	32	> 100
CC1=C(C(=O)Nc2ccc(C)cc2)C(c2ccc(O)cc2O)NC(SCc2ccccc2)=N1 (centres undefined)	14.5	25.4	20.8	93.5
CC1=C(C(=O)Nc2cccc([N+](=O)[O-])c2)C(c2ccc(O)cc2O)NC(SCc2ccccc2)=N1 (centres undefined)	29	24.6	> 100	55.6
CC1=NN(C2=NC(C)=C(C(=O)Nc3cccc([N+](=O)[O-])c3)C(c3ccc(O)cc3O)N2)C(=O)/C1=C/c1ccco1 (centres undefined)	> 100	10.3	15.8	> 100
CC1=NN(C2=NC(C)=C(C(=O)Nc3cccc([N+](=O)[O-])c3)C(c3ccc(O)cc3O)N2)C(=O)/C1=C/c1cccs1 (centres undefined)	26.5	3.1	37.1	> 100
CC1=C(C(=O)Nc2ccc(C)cc2)C(c2ccc(O)cc2O)NC(NCc2ccccc2)=N1 (centres undefined)	66.7	> 100	42.7	23.5
COc1cccc2c1C(=O)c1c(O)c3c(c(O)c1C2=O)C[C@@](O)(C(=O)CO)C[C@@H]3O[C@H]1C[C@H](N)[C@H](O)[C@H](C)O1 [DOXORUBICIN]	0.13		0.18	
CC[C@H](CO)Nc1nc(NCc2ccccc2)c2c(n1)N(C(C)C)CN2 [RESCOVITINE]		0.5		
